{"source": "ChEMBL document CHEMBL1155043", "about": "“Complexation of the anti-Trypanosoma cruzi drug benznidazole improves solubility and efficacy” (J Med Chem, 2008)", "key": {"Trypanosoma cruzi [1]": {"tested_on": "Trypanosoma cruzi", "assay": "Antitrypanosomal activity against bloodstream trypomastigote of Trypanosoma cruzi Y assessed as number of motile forms after 1 hr by hemocytometer", "type": "functional, organism-based", "outline": "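Bloodstream trypomastigotes (Y strain) taken from mice at peak parasitemia, resuspended to 1.0 × 10^6/mL. Triplicate wells with compound in PBS at 0.1, 0.25, 0.5 and 1.0 mM, 37 °C, 5% CO2, 1 h. Motile forms counted by hemocytometer; % trypanocidal activity = [1 - (LDt/LCt)] × 100 against untreated wells.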"}, "V79": {"tested_on": "V79", "assay": "Cytotoxicity against chinese hamster V79 cells", "type": "cell-based", "details": "Cricetulus griseus"}, "Trypanosoma cruzi [2]": {"tested_on": "Trypanosoma cruzi", "assay": "Antiproliferative activity against Trypanosoma cruzi Y epimastigotes assessed as number of motile forms at 0.1 mM after 1 hr by hemocytometer", "type": "functional", "details": "read-out: GI", "outline": "(§1)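 Y strain epimastigotes grown in Schneider's medium with 20% fetal calf serum, taken in exponential phase, PBS-washed, resuspended to 2.0 × 10^6/mL. Plated in triplicate with compound diluted in PBS, incubated at 37 °C, 5% CO2. Motile forms counted by hemocytometer; % growth inhibition = {1 - [(LDt - LDt0)/(LCt - LCt0)]} × 100 against untreated wells.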"}, "Trypanosoma cruzi [3]": {"tested_on": "Trypanosoma cruzi", "assay": "Antiproliferative activity against Trypanosoma cruzi Y epimastigotes assessed as number of motile forms at 0.5 mM after 1 hr by hemocytometer", "type": "functional", "details": "read-out: GI", "outline": "as §1"}, "Trypanosoma cruzi [4]": {"tested_on": "Trypanosoma cruzi", "assay": "Antiproliferative activity against Trypanosoma cruzi Y epimastigotes assessed as number of motile forms at 1 mM after 1 hr by hemocytometer", "type": "functional", "details": "read-out: GI", "outline": "as §1"}, "Trypanosoma cruzi [5]": {"tested_on": "Trypanosoma cruzi", "assay": "Antiproliferative activity against Trypanosoma cruzi Y epimastigotes assessed as number of motile forms at 0.1 mM after 4 hrs by hemocytometer", "type": "functional", "details": "read-out: GI", "outline": "as §1"}, "Trypanosoma cruzi [6]": {"tested_on": "Trypanosoma cruzi", "assay": "Antiproliferative activity against Trypanosoma cruzi Y epimastigotes assessed as number of motile forms at 0.5 mM after 4 hrs by hemocytometer", "type": "functional", "details": "read-out: GI", "outline": "as §1"}, "Trypanosoma cruzi [7]": {"tested_on": "Trypanosoma cruzi", "assay": "Antiproliferative activity against Trypanosoma cruzi Y epimastigotes assessed as number of motile forms at 1 mM after 4 hrs by hemocytometer", "type": "functional", "details": "read-out: GI", "outline": "as §1"}, "Trypanosoma cruzi [8]": {"tested_on": "Trypanosoma cruzi", "assay": "Antiproliferative activity against Trypanosoma cruzi Y epimastigotes assessed as number of motile forms at 0.1 mM after 24 hrs by hemocytometer", "type": "functional", "details": "read-out: GI", "outline": "as §1"}, "Trypanosoma cruzi [9]": {"tested_on": "Trypanosoma cruzi", "assay": "Antiproliferative activity against Trypanosoma cruzi Y epimastigotes assessed as number of motile forms at 0.5 mM after 24 hrs by hemocytometer", "type": "functional", "details": "read-out: GI", "outline": "as §1"}, "Trypanosoma cruzi [10]": {"tested_on": "Trypanosoma cruzi", "assay": "Antiproliferative activity against Trypanosoma cruzi Y epimastigotes assessed as number of motile forms at 1 mM after 24 hrs by hemocytometer", "type": "functional", "details": "read-out: GI", "outline": "as §1"}, "Trypanosoma cruzi [11]": {"tested_on": "Trypanosoma cruzi", "assay": "Antitrypanosomal activity against Trypanosoma cruzi Y epimastigotes assessed as number of motile forms after 24 hrs by hemocytometer", "type": "functional, organism-based", "outline": "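Y strain epimastigotes in Schneider's medium with 20% FCS, exponential phase, PBS-washed, 2.0 × 10^6/mL. Triplicate wells with compound in PBS at 0.1, 0.25, 0.5 and 1.0 mM, 37 °C, 5% CO2, 24 h. Motile forms counted by hemocytometer; IC50 taken as 50% antiproliferative activity. Mean ± SEM, n = 3.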"}, "Trypanosoma cruzi [12]": {"tested_on": "Trypanosoma cruzi", "assay": "Antitrypanosomal activity against Trypanosoma cruzi Y infected in Swiss mouse assessed as survivality at 100 nmol/kg, ip after 15 consecutive days", "type": "functional, organism-based", "outline": "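Female Swiss mice, 5-6 weeks old, groups of six, infected ip with 1.0 × 10^3 Y strain bloodstream trypomastigotes. Treated ip in 100 µL PBS daily for 15 consecutive days. Controls were untreated or PBS-only infected mice. Survival followed up to 120 days.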"}, "Trypanosoma cruzi [13]": {"tested_on": "Trypanosoma cruzi", "assay": "Antitrypanosomal activity against Trypanosoma cruzi Y infected in Swiss mouse assessed as decrease in parasitemia at 385 umol/kg, po after 15 consecutive days", "type": "functional, organism-based"}, "Trypanosoma cruzi [14]": {"tested_on": "Trypanosoma cruzi", "assay": "Antitrypanosomal activity against Trypanosoma cruzi Y infected in Swiss mouse assessed as survivality at 385 umol/kg, po for 1 day after 15 days", "type": "functional", "outline": "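Female Swiss mice, 5-6 weeks old, infected intraperitoneally with 1.0 × 10^3 Y-strain bloodstream trypomastigotes. A single oral dose in PBS was given only on the first day after infection. Groups of six, with infected controls. Survival was followed, and parasitemia was counted as motile trypomastigotes in 5 µL tail blood.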"}, "[15]": {"assay": "Aqueous solubility at pH 6.5", "type": "physicochemical", "outline": "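Solubility measured in a bio-relevant medium simulating fasted proximal small intestine: 3 mM sodium taurocholate, 0.75 mM lecithin, KH2PO4, KCl, pH 6.5, 37 °C. Excess compound stirred 24 h in 5 mL, filtered through 0.45 µm, diluted, and quantified by UV-vis at 323 nm (ε = 4.5 × 10^3 M-1 cm-1), in triplicate.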"}, "Trypanosoma cruzi [16]": {"tested_on": "Trypanosoma cruzi", "assay": "Antitrypanosomal activity against Trypanosoma cruzi Y infected in Swiss mouse assessed as survivality at 385 umol/kg, po after 15 consecutive days", "type": "functional", "outline": "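Female Swiss mice, 5-6 weeks old, infected intraperitoneally with 1.0 × 10^3 Y-strain bloodstream trypomastigotes from an infected mouse. Oral dosing once daily in PBS for 15 consecutive days. Groups of six; untreated or PBS-only infected controls. Parasitemia counted as motile trypomastigotes in 5 µL tail blood, and survival of the treated animals recorded.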"}}, "note": "Active and inactive are the calls of the source. The rule behind the calls is not given here.", "data": [{"smiles": "O=C(Cn1ccnc1[N+](=O)[O-])NCc1ccccc1", "note": "[BENZNIDAZOLE]", "values": [{"measurement": "IC50", "setting": "Trypanosoma cruzi [1]", "value": "> 1000", "unit": "µM"}, {"measurement": "IC50", "setting": "V79", "value": 2000, "unit": "µM"}, {"measurement": "inhibition of growth at 100 µM", "setting": "Trypanosoma cruzi [2]", "value": 0, "unit": "%"}, {"measurement": "inhibition of growth at 500 µM", "setting": "Trypanosoma cruzi [3]", "value": 0, "unit": "%"}, {"measurement": "inhibition of growth at 1000 µM", "setting": "Trypanosoma cruzi [4]", "value": 7, "unit": "%"}, {"measurement": "inhibition of growth at 100 µM", "setting": "Trypanosoma cruzi [5]", "value": 11, "unit": "%"}, {"measurement": "inhibition of growth at 500 µM", "setting": "Trypanosoma cruzi [6]", "value": 15, "unit": "%"}, {"measurement": "inhibition of growth at 1000 µM", "setting": "Trypanosoma cruzi [7]", "value": 24, "unit": "%"}, {"measurement": "inhibition of growth at 100 µM", "setting": "Trypanosoma cruzi [8]", "value": 15, "unit": "%"}, {"measurement": "inhibition of growth at 500 µM", "setting": "Trypanosoma cruzi [9]", "value": 26, "unit": "%"}, {"measurement": "inhibition of growth at 1000 µM", "setting": "Trypanosoma cruzi [10]", "value": 31, "unit": "%"}, {"measurement": "IC50", "setting": "Trypanosoma cruzi [11]", "value": "> 1000", "unit": "µM"}, {"measurement": "Activity", "setting": "Trypanosoma cruzi [12]", "value": "inactive"}, {"measurement": "Activity", "setting": "Trypanosoma cruzi [13]", "value": "Active"}, {"measurement": "survival at 385 µmol/kg", "setting": "Trypanosoma cruzi [14]", "value": 20, "unit": "%"}, {"measurement": "solubility", "setting": "[15]", "value": 400, "unit": "µg/mL"}, {"measurement": "survival at 385 µmol/kg", "setting": "Trypanosoma cruzi [16]", "value": 100, "unit": "%"}]}]}
